Ends that are not written are not given here.
Assays:
PMN = details: cited from earlier work; for effect on PMN apoptosis: ref [6]–[9]
[1] = target: recombinant purified β2 subunit (Homo sapiens, UniProt P05107); assay: Solid-phase binding to purified β2 subunit; details: for recognition by individual integrin subunits (in words): solid-phase binding, αM versus β2
How it was run: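 Purified recombinant αMβ2, αM or β2 (from HEK293 lines) was coated overnight at 4°C in TBS with 10 mM n-octyl-β-D-glucopyranoside and postcoated with 0.5% PVP for 1 h at 37°C. Biotinylated Plg or Ang(1–4) (0–10 μM) was bound for 2 h at 37°C in the same buffer plus 1 mM CaCl₂/MgCl₂. Binding was detected with alkaline phosphatase–avidin and pNPP at A405. Kd came from a one-site binding fit.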

human PMNs = details: 16 h
αM subunit on K562 cells = assay: Soluble ligand binding to K562 cells expressing αM, FACS; set-up: species or system human; details: 40 min, 37 °C
How it was run: (§1)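 Transiently transfected K562 cells were incubated with soluble Alexa 488-labelled Plg or Ang(1–4) for 40 min at 37°C in HBSS containing 1 mM CaCl₂ and 1 mM MgCl₂. Cells were washed twice and bound ligand was quantified by FACS; three independent experiments. For inhibition, cells were pretreated for 20 min at 37°C with function-blocking anti-αM or anti-β2 mAbs (20 μg/ml) or NIF (20 nM).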

β2 subunit on K562 cells = assay: Soluble ligand binding to K562 cells expressing β2, FACS; set-up: species or system human; details: 40 min, 37 °C
How it was run: as §1

αMβ2 = αMβ2 clustering on PMNs, fluorescence microscopy; type: cell-based, human; details: 4 h, 37 °C; proteins 1 μM, peptides 100 μM; anti-αM OKMI staining; four donors
How it was run: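 Human PMNs were exposed to ligands (proteins 1 μM, peptides 100 μM) for 4 h at 37°C, or to 1 μM Plg together with clustering inhibitors at the final concentrations used in apoptosis assays. Cells were fixed in 4% paraformaldehyde and stained with anti-αM mAb OKMI plus Alexa 488 goat anti-mouse IgG. They were cytospun, mounted and imaged by fluorescence microscopy (×40/0.7 NA); PMNs came from four donors.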

[2] = system: mock-transfected K562 cells; assay: Apoptosis of mock-transfected K562 cells, annexin V, FACS; type: cell-based, human; details: 16 h, 37 °C; proteins 1 μM, peptides 100 μM; no ligand 81 ± 8; mean ± SEM, n = 5
caspase-8 [3] = assay: Caspase-8 cleavage in PMN lysates, Western blot; type: cell-based, human; details: PMN lysate, 16 h; proteins 1 μM, peptides 100 μM; six donors
Akt [4] = assay: Akt phosphorylation in PMNs, Western blot; type: cell-based, human; details: PMN stimulated with 1 nM PMA, 30 min, 37 °C; proteins 1 μM, peptides 100 μM
How it was run: (§2)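 Human PMNs stimulated with 1 nM PMA were incubated with ligands for 30 min at 37°C in HBSS with 1 mM CaCl₂, 1 mM MgCl₂, 0.1% BSA, pH 7.4. Cells were lysed in ice-cold Tris/EDTA/detergent buffer with phosphatase and protease inhibitors. Equal protein was immunoblotted for phospho- and total Akt or ERK1/2, with actin. Inhibition arm: 20 min pretreatment at 37°C with 10 μM Akt inhibitor, 50 μM PD98059, 50 nM NIF, or F(ab′)₂ anti-αM or anti-MHC-1 (20 μg/ml), then 1 μM Plg.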

Bax [5] = assay: Bax cleavage in K562 cell lysates, Western blot; type: cell-based, human; details: K562 αMβ2 transfectants, 24 h, 37 °C; proteins 1 μM, peptides 100 μM
ERK1/2 [6] = assay: ERK1/2 phosphorylation in transfected K562 cells, Western blot; type: cell-based, human; details: 37 °C; for ERK1/2 activation, αM cells: K562 expressing αM, 30 min; for ERK1/2 activation, αMβ2 cells: K562 expressing αMβ2, 30 min; for ERK1/2 phosphorylation, mock and β2 cells: K562 mock or expressing β2, 30 min
How it was run: (§3)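 Transiently transfected K562 cells (αM, β2, αMβ2 or mock) were exposed to ligands for 30 min at 37°C and lysed in ice-cold buffer. Equal protein was run on SDS-PAGE and blotted with the PathScan Multiplex Western Cocktail I, then reprobed for total ERK1/2; blots shown are representative of three experiments.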

Akt [7] = assay: Akt phosphorylation in transfected K562 cells, Western blot; type: cell-based, human; details: 37 °C; for Akt phosphorylation, αM, β2 and mock cells: K562 expressing αM or β2, or mock-transfected, 30 min; for Akt phosphorylation, αMβ2 cells: K562 expressing αMβ2, 30 min
How it was run: as §3

caspase-8 [8] = assay: Caspase-8 cleavage in K562 cell lysates, Western blot; type: cell-based, human; details: K562 αMβ2 transfectants, 24 h, 37 °C; proteins 1 μM, peptides 100 μM
caspase-3 [9] = assay: Caspase-3 cleavage in PMN lysates, Western blot; type: cell-based, human; details: PMN lysate, 16 h; proteins 1 μM, peptides 100 μM; six donors
αMβ2 on K562 cells = assay: Soluble ligand binding to K562 cells expressing αMβ2, FACS; set-up: species or system human; details: 40 min, 37 °C
How it was run: as §1

caspase-3 [10] = assay: Caspase-3 cleavage in K562 cell lysates, Western blot; type: cell-based, human; details: K562 αMβ2 transfectants, 24 h, 37 °C; proteins 1 μM, peptides 100 μM
Bax [11] = assay: Bax cleavage in PMN lysates, Western blot; type: cell-based, human; details: PMN lysate, 16 h; proteins 1 μM, peptides 100 μM; six donors
ERK1/2 [12] = assay: ERK1/2 phosphorylation in PMNs, Western blot; type: cell-based, human; details: PMN stimulated with 1 nM PMA, 30 min, 37 °C; proteins 1 μM, peptides 100 μM
How it was run: as §2

αMβ2 on PMN = assay: Soluble Alexa 488-labeled ligand binding to PMN, FACS; set-up: species or system human; details: clustering inhibitor, 1 h, 37 °C, mean ± SEM, n = 3
How it was run: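 Human PMNs were incubated for 1 h at 37°C in HBSS/Ca²⁺/Mg²⁺ with soluble Alexa 488-labelled Plg or Fg, with or without clustering inhibitors. After two buffer washes, bound ligand was read by FACS; mean ± SEM, n = 3.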

recombinant purified β2 subunit, sequence (P05107 23-769): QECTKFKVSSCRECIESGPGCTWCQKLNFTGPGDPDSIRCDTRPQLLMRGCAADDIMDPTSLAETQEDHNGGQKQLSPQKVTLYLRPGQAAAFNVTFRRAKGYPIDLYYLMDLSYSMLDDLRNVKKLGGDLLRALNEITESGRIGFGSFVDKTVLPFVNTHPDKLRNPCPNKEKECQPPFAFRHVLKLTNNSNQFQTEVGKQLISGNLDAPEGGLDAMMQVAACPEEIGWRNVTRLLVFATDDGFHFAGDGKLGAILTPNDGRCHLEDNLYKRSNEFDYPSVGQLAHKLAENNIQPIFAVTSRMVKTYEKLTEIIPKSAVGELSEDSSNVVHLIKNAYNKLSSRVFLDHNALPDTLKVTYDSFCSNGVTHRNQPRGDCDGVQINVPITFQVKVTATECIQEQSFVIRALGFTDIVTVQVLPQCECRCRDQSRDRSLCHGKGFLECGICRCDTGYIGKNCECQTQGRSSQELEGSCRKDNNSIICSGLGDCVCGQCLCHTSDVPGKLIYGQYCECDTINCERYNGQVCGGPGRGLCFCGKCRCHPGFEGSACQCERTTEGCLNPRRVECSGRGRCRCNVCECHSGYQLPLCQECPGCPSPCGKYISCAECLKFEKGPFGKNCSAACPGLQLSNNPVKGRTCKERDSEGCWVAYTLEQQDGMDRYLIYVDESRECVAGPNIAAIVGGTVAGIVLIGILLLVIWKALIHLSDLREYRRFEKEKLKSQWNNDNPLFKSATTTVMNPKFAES

## GM-CSF: agent that promotes PMN responsiveness
PMN
  effect on PMN apoptosis: delay PMN apoptosis

## IL-8: agent that promotes PMN responsiveness
PMN
  effect on PMN apoptosis: delay PMN apoptosis

## KIIPFNRLTIG [P2-C]
[1]
  Kd: 0.05 µM
Human PMNs; 100 μM
  PMN early/late apoptosis (% annexin V+ cells), no inhibitor: 20.1 ± 4%

## TNF-α
PMN
  effect on PMN death: promote PMN death

## angiostatin [Ang(1–4)]
[1]
  recognition by individual integrin subunits (in words): recognized only by the αM and not by the β2 subunit
αM subunit on K562 cells
  soluble ligand binding, αM cells (in words): bound both ligands
β2 subunit on K562 cells
  soluble ligand binding, β2 cells (in words): failed to bind soluble Ang([1]– [4])
αMβ2
  αMβ2 macroclusters on PMN surface: did not support αMβ2 clustering
[2]
  K562 early/late apoptosis (% annexin V+ cells), mock: 78 ± 8%
caspase-8 [3]
  caspase-8 fragment: detected
Akt [4]
  Akt phosphorylation: negligible
Bax [5]
  Bax cleavage product, αMβ2 cells: present
ERK1/2 [6]
  ERK1/2 activation, αM cells: poorly induced
  ERK1/2 activation, αMβ2 cells: poorly induced
  ERK1/2 phosphorylation, mock and β2 cells: poorly induced
Akt [7]
  Akt phosphorylation, αM, β2 and mock cells: failed to induce Akt activation
  Akt phosphorylation, αMβ2 cells: failed to induce Akt activation
caspase-8 [8]
  caspase-8 cleavage product, αMβ2 cells: present
caspase-3 [9]
  18-kDa caspase-3 fragment: detected
αMβ2 on K562 cells
  soluble ligand binding, αMβ2 cells (in words): bound both ligands
caspase-3 [10]
  caspase-3 cleavage product, αMβ2 cells: present
Bax [11]
  22-kDa Bax fragment: detected

## fibrinogen [Fg]
[1]
  recognition by individual integrin subunits (in words): engage both integrin subunits
αM subunit on K562 cells
  soluble ligand binding, αM cells (in words): bound soluble Fg
β2 subunit on K562 cells
  soluble ligand binding, β2 cells (in words): bound soluble Fg
ERK1/2 [12]
  ERK1/2 activation: induced ERK1/2 activation
PMN
  effect on PMN apoptosis: delay PMN apoptosis
αMβ2
  αMβ2 macroclusters on PMN surface: detected
[2]
  K562 early/late apoptosis (% annexin V+ cells), mock: 72 ± 13%
caspase-8 [3]
  caspase-8 fragment: absent
Akt [4]
  Akt phosphorylation: robust Akt phosphorylation
Bax [5]
  Bax cleavage product, αMβ2 cells: not detected
ERK1/2 [6]
  ERK1/2 activation, αM cells: strongly induced
  ERK1/2 activation, αMβ2 cells: strongly induced
  ERK1/2 phosphorylation, mock and β2 cells: poorly induced
Akt [7]
  Akt phosphorylation, αM, β2 and mock cells: not in K562 cells expressing the individual αM or β2 subunits (Fig. 6A) or mock-transfected cells
  Akt phosphorylation, αMβ2 cells: robust Akt phosphorylation
caspase-8 [8]
  caspase-8 cleavage product, αMβ2 cells: not detected
caspase-3 [9]
  18-kDa caspase-3 fragment: absent
αMβ2 on K562 cells
  soluble ligand binding, αMβ2 cells (in words): bound soluble Fg
caspase-3 [10]
  caspase-3 cleavage product, αMβ2 cells: not detected
Bax [11]
  22-kDa Bax fragment: absent

## methyl-β-cyclodextrin [MβCD]
αMβ2 on PMN
  ligand binding, inhibitor, no ligand (background): 3.09 ± 0.4 MFI
Human PMNs; clustering inhibitor + Fg 1 μM, 37 °C, mean ± SEM, n = 5
  PMN early/late apoptosis (% annexin V+ cells), inhibitor + Fg: 59.3 ± 15%
Human PMNs; clustering inhibitor + P1 100 μM, 37 °C, mean ± SEM, n = 5
  PMN early/late apoptosis (% annexin V+ cells), inhibitor + P1: 66.3 ± 18%
Human PMNs; clustering inhibitor + P2-C 100 μM, 37 °C, mean ± SEM, n = 5
  PMN early/late apoptosis (% annexin V+ cells), inhibitor + P2-C: 75.6 ± 17%
Human PMNs; clustering inhibitor + Plg 1 μM, 37 °C, mean ± SEM, n = 5
  PMN early/late apoptosis (% annexin V+ cells), inhibitor + Plg: 75.0 ± 13%

Reference: paper PMC2978023 (Journal of immunology (Baltimore, Md. : 1950), 2008)
